This note sets out measurements from ChEMBL document CHEMBL1135571, “Synthesis and optimization of a new family of type 3 17 beta-hydroxysteroid dehydrogenase inhibitors by parallel liquid-phase chemistry” (J Med Chem, 2002).

Test [1] can be described thus: Proliferative activity against Shionogi(AR+) cells at 0.1 uM concentration. Type of test: functional.
The target in test [2] is T1, 17-beta-hydroxysteroid dehydrogenase type 3 (Homo sapiens, UniProt P37058).
T1 sequence (P37058 whole entry): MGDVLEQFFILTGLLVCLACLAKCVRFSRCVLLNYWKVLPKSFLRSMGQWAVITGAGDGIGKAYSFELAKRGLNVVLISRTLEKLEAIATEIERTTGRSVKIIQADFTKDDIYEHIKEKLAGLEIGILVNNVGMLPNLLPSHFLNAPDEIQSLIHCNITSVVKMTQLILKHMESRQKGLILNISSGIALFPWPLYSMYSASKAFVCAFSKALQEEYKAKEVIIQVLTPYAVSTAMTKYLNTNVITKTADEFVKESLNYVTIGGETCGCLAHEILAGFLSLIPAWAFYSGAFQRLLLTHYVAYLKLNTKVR
Nature of the test: The ability to inhibit the Type-3 17-beta- hydroxysteroid dehydrogenase activity in transfected human embryonic kidney (HEK)-293 cells experiment 3. Type of test: cell-based, HEK293. The gist of the method:
(§1)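 Type 3 17β-HSD expressed by calcium phosphate transfection in HEK-293 cells. Cells sonicated in 50 mM sodium phosphate pH 7.4 with 20% glycerol and 1 mM EDTA, then spun at 10 000g for 1 h; the 100 000g microsomal pellet is the enzyme source. Assay at 37 °C in the same buffer with 5 mM NADPH and 0.05 μM [14C]Δ4-dione. Labeled testosterone formed is measured; […].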

Test [3] is described as follows: Proliferative activity against Shionogi(AR+) cells at 1 uM concentration. Type of test: functional.
The target of test [4] is T1, 17-beta-hydroxysteroid dehydrogenase type 3. Nature of the test: Concentration to inhibit 50% activity of the Type-3 17-beta- hydroxysteroid dehydrogenase. The method, boiled down:
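Microsomal fraction from HEK-293 cells transfected with type 3 17β-HSD, prepared by sonication and differential centrifugation (10 000g, then 100 000g) in 50 mM sodium phosphate pH 7.4, 20% glycerol, 1 mM EDTA. Incubated at 37 °C with 5 mM NADPH, 0.05 μM [14C]Δ4-dione and a range of inhibitor concentrations. Labeled testosterone formed is measured; IC50 is computed from the 50% inhibition point.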

Test [5] in a line: Proliferative activity against Shionogi (AR+) cells at 0.1 uM concentration. Type of test: functional.
Test [6] is described as follows: Proliferative activity against Shionogi (AR+) cells at 1 uM concentration. Type of test: functional.
The target of test [7] is T1, 17-beta-hydroxysteroid dehydrogenase type 3. Briefly: The ability to inhibit the Type-3 17-beta- hydroxysteroid dehydrogenase activity in transfected human embryonic kidney (HEK)-293 cells experiment 2. It counts as cell-based, HEK293. The method, boiled down: as §1
For test [8] the target is unchanged. Nature of the test: Ability to inhibit the Type-3 17-beta- hydroxysteroid dehydrogenase activity transfected in human embryonic kidney (HEK)-293 cells experiment 2. Type of test: cell-based, HEK293.
Test [9] shares this target. Briefly: Ability to inhibit the Type-3 17-beta- hydroxysteroid dehydrogenase activity transfected in human embryonic kidney (HEK)-293 cells experiment 3. Type of test: cell-based, HEK293.

Values joined by “and” are separate entries in the source; they are usually repeats but may differ in a detail not shown here. Identical values can stand only once.

One may read the inhibition as the relative decrease from the control value, in per cent. What is called IC50 is the midpoint of a concentration-inhibition curve. With `C[C@]12CC[C@](O)(Cc3ccccc3)CC1CC[C@@H]1[C@@H]2CC[C@]2(C)C(=O)CC[C@@H]12` (stereo partly drawn), the inhibition at 0.1 µM in [1] was 27%. The same molecule registered a half-inhibitory concentration (IC50) in test [2] of 98 nM. 1 µM produced 100% inhibition in test [3].
`C[C@]12CC[C@@]3(CC1CC[C@@H]1[C@@H]2CC[C@]2(C)C(=O)CC[C@@H]12)CN(CC(CN1CCOCC1)OC(=O)CCC1CCCC1)C(=O)O3` (stereo partly drawn): in [1], the inhibition at 0.1 µM stood at 4%. This molecule registered a 50% inhibitory concentration (IC50) in test [4] of 74 nM. This molecule gave an inhibition at 1 µM in [3] of 6%.
Molecule `C[C@]12CC[C@@H](O)C[C@H]1CC[C@@H]1[C@@H]2CC[C@]2(C)C(=O)CC[C@@H]12` [ETIOCHOLANOLONE] had an inhibition at 0.1 µM in [1] of 14%. In test [2], the IC50 came out at 182 nM. Moreover, at 1 µM the inhibition in [3] was 2%.
As for `CCCC(=O)N(CC1C2CC3CC(C2)CC1C3)C[C@@]1(O)CC[C@@]2(C)C(CC[C@@H]3[C@@H]2CC[C@]2(C)C(=O)CC[C@@H]32)C1` (stereo partly drawn), the IC50 in test [4] is 35 nM and 57 nM. The same molecule showed an inhibition at 0.1 µM in [5] of 7%. For the same molecule, testing at 1 µM in [6] gave an inhibition of 96%.
Consider `CCCCN(CC1C2CC3CC(C2)CC1C3)C[C@@]1(O)CC[C@@]2(C)C(CC[C@@H]3[C@@H]2CC[C@]2(C)C(=O)CC[C@@H]32)C1` (stereo partly drawn), for which the inhibition at 0.1 µM in test [1] amounted to 3%. The IC50 in test [4] amounted to 80 nM. In addition, the inhibition at 1 µM in test [3] is 7%.
In test [4], `C[C@]12CC[C@](O)(CN(CC3CCCCC3)C(=O)C3CC3)CC1CC[C@@H]1[C@@H]2CC[C@]2(C)C(=O)CC[C@@H]12` (stereo partly drawn) returned an IC50 of 85 nM. Besides, testing at 0.1 µM in test [5] gave an inhibition of 1%. Further, the inhibition at 1 µM in [6] was found to be 0%.
In turn, `CCCCCCCCN(C[C@@]1(O)CC[C@@]2(C)C(CC[C@@H]3[C@@H]2CC[C@]2(C)C(=O)CC[C@@H]32)C1)C(=O)C1CC1` (stereo partly drawn) returned a 50% inhibitory concentration (IC50) in test [7] of 57 nM. In addition, 0.1 µM produced 0% inhibition in test [5]. Also, at 1 µM the inhibition in test [6] was 0%.
On to `C[C@]12CCC(=O)C=C1CC[C@@H]1[C@@H]2CC[C@]2(C)C(=O)CC[C@@H]12` [ANDROSTENEDIONE], for which the IC50 in [8] is 650 nM; in [9] it was 489 nM.
